The text below walks through data of ChEMBL document CHEMBL1212781, “VIM-19, a metallo-beta-lactamase with increased carbapenemase activity from Escherichia coli and Klebsiella pneumoniae” (2010).

What all share (format): functional
The test system of assay [1] is Escherichia coli. The experiment in a line: Antimicrobial activity in Escherichia coli DIH-1 expressing beta-lactamase VIM-19 by Etest. In a few lines:
(§1)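 MICs read by Etest on Mueller-Hinton agar incubated at 37°C. Susceptibility was categorized according to CLSI guidelines. Transconjugants were obtained in E. coli J53 by liquid mating at 37°C, with selection on agar containing amoxicillin (50 μg/ml) and azide (100 μg/ml).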

The subject of assay [2] is Klebsiella pneumoniae. The experiment in a line: Antimicrobial activity in Klebsiella pneumoniae DIH-2 clinical isolate expressing beta-lactamase VIM-19 by Etest.
In assay [3] the test system is Escherichia coli. The experiment in a line: microbe, parasite or virus in culture. The settings on record: TOP10.
The test system of assay [4] is Escherichia coli. The experiment in a line: microbe, parasite or virus in culture. The settings on record: TOP10. This is another data set of the same source.
Assay [5] has as its system Escherichia coli. The experiment in a line: microbe, parasite or virus in culture. The settings on record: TOP10. This is another data set of the same source.
The test system of assay [6] is Escherichia coli. The assay can be described thus: microbe, parasite or virus in culture. As to conditions: TOP10. The source holds these as a separate data set.
Assay [7] relates to Escherichia coli. The assay can be described thus: Antimicrobial activity in Escherichia coli J53 transconjugate with Escherichia coli DIH-1 expressing natural plasmid containing beta-lactamase VIM-19. In a few lines:
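Transconjugants came from liquid mating-out at 37°C with azide-resistant E. coli J53 as recipient, selected on agar with amoxicillin (50 μg/ml) plus azide (100 μg/ml). MICs were then read by Etest on Mueller-Hinton agar at 37°C and interpreted per CLSI.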

In assay [8] the test system is Escherichia coli. The experiment in a line: Antimicrobial activity in Escherichia coli TOP10 strain. Summed up:
(§2)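 MICs were determined by Etest on Mueller-Hinton agar plates incubated at 37°C. Susceptibility was interpreted according to CLSI guidelines.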

Assay [9] deals with Escherichia coli. The experiment in a line: Antimicrobial activity in Escherichia coli J53 strain. In a few lines: as §2
In assay [10] the test system is Escherichia coli. The experiment in a line: Antimicrobial activity in Escherichia coli DIH-1 expressing beta-lactamase VIM-19 by Etest in presence of 4 ug/ml Tazobactam. Summed up: as §1
In assay [11] the test system is Klebsiella pneumoniae. The assay can be described thus: Antimicrobial activity in Klebsiella pneumoniae DIH-2 clinical isolate expressing beta-lactamase VIM-19 by Etest in presence of 4 ug/ml Tazobactam. In a few lines: as §1
Assay [12] deals with Escherichia coli. The experiment in a line: Antimicrobial activity in Escherichia coli TOP10 hourbouring recombinant plasmid VIM-19 by Etest in presence of 4 ug/ml Tazobactam. Summed up:
(§3)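 Recombinant plasmids were carried in the TOP10 cloning host. The N215K variant was made by site-directed mutagenesis using pVIM-1 as PCR template. MIC by Etest on Mueller-Hinton agar at 37°C, with CLSI interpretation.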

Assay [13] deals with Escherichia coli. The experiment in a line: Antimicrobial activity in Escherichia coli TOP10 hourbouring recombinant plasmid VIM-4 by Etest in presence of 4 ug/ml Tazobactam. Summed up: as §3
Assay [14] deals with Escherichia coli. The experiment in a line: Antimicrobial activity in Escherichia coli TOP10 strain harbouring recombinant plasmid VIM-1 by Etest in presence of 4 ug/ml Tazobactam. Summed up:
as §3

The test system of assay [15] is Escherichia coli. The experiment in a line: Antimicrobial activity in Escherichia coli TOP10 harbouring recombinant plasmid VIM-1-N215K by Etest in presence of 4 ug/ml Tazobactam. Summed up: as §3
Assay [16] concerns Escherichia coli. The assay can be described thus: Antimicrobial activity in Escherichia coli J53 transconjugate with Escherichia coli DIH-1 expressing natural plasmid containing beta-lactamase VIM-19 in presence of 4 ug/ml Tazobactam. Summed up:
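Transconjugant came from liquid mating-out at 37°C into azide-resistant J53, selected on agar with amoxicillin (50 μg/ml) plus azide (100 μg/ml). MIC by Etest on Mueller-Hinton agar at 37°C, with CLSI interpretation.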

Assay [17] relates to Escherichia coli. The assay can be described thus: Antimicrobial activity in Escherichia coli TOP10 strain in presence of 4 ug/ml Tazobactam. Summed up:
(§4)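 MIC by Etest on Mueller-Hinton agar plates at 37°C, with susceptibility interpreted per CLSI guidelines.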

For assay [18], the system named is Escherichia coli. The experiment in a line: Antimicrobial activity in Escherichia coli J53 strain in presence of 4 ug/ml Tazobactam. Summed up: as §4

≈ marks a conversion by molar mass, not a printed value.

Turning to `CCN1CCN(C(=O)N[C@@H](C(=O)N[C@@H]2C(=O)N3[C@@H]2SC(C)(C)[C@@H]3C(=O)O)c2ccccc2)C(=O)C1=O` [PIPERACILLIN], the MIC in [1] is > 512 µg/mL; in [2], > 512 µg/mL; in [3], 256 µg/mL (≈ 495 µM); in assay [4] it was 256 µg/mL (≈ 495 µM); in assay [5], 256 µg/mL (≈ 495 µM); in assay [6], 256 µg/mL (≈ 495 µM). Besides, the MIC was 256 µg/mL (≈ 495 µM) in assay [7]; 1 µg/mL (≈ 1.93 µM) in assay [8]; 1 µg/mL (≈ 1.93 µM) in [9]; > 512 µg/mL in assay [10]; > 512 µg/mL in assay [11]; 256 µg/mL in assay [12]. Also, the MIC was determined as 256 µg/mL in assay [13]; 256 µg/mL in [14]; 256 µg/mL in assay [15]; 256 µg/mL in assay [16]; 1 µg/mL in [17]; 1 µg/mL in assay [18].
